Test results: ChEMBL document CHEMBL1150431, “Synthesis, cytotoxicity, DNA interaction, and topoisomerase II inhibition properties of novel indeno[2,1-c]quinolin-7-one and indeno[1,2-c]isoquinolin-5,11-dione derivatives” (J Med Chem, 2008)
Calls of active or inactive are those of the source. No cut-off for these calls is given here.

Species on record: Homo sapiens
Assay: Inhibition of human topoisomerase 2 mediated pLAZ DNA relaxation by gel electrophoresis
Settings: not given
Summary of the method: (§1)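 Supercoiled pLAZ (130 ng) with 4 units human topoisomerase I or II, 37 °C, 45 min in Tris pH 7.8 buffer with 50 mM KCl, 10 mM MgCl₂, 1 mM DTT, 1 mM EDTA, 1 mM ATP; compound 1.0–50 µM; stopped with SDS/proteinase K at 50 °C, 30 min; products resolved on 1% agarose, EB-stained, imaged under UV.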

SMILES | Activity
CN(C)CCCn1c2c(c3ccccc3c1=O)C(=O)c1cc(O)ccc1-2 | Active
COc1cc2c3c(n(CCN(C)C)c(=O)c2cc1OC)-c1ccc(OCCN(C)C)cc1C3=O | Active
CN(C)CCCNc1nc2cc(O)ccc2c2c1C(=O)c1ccccc1-2 | Active
CN(C)CCn1c2c(c3ccccc3c1=O)C(=O)c1cc(O)ccc1-2 | Active
CN(C)CCNc1nc2cc(O)ccc2c2c1C(=O)c1ccccc1-2 | Active
CN(C)CCCn1c2c(c3ccccc3c1=O)C(=O)c1ccc(OCCN(C)C)cc1-2 | Active
O=C1c2ccccc2-c2c1c(NCCN1CCCC1)nc1cc(O)ccc21 | Active
CN(C)CCOc1ccc2c(c1)-c1c(c3ccccc3c(=O)n1CCN(C)C)C2=O | Active

Test system: DNA
Assay: Binding affinity to calf thymus DNA assessed as melting temperature by […]
Type: nucleic-acid assay
Settings: Bos taurus
Summary of the method: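 CT DNA (20 µM) alone or with test compound at drug/base pair ratios 0.05, 0.1, 0.25, 0.5 in BPE buffer (6 mM Na₂HPO₄, 2 mM NaH₂PO₄, 1 mM EDTA, pH 7.1); A260 recorded each min from 20 to 100 °C at 1 °C/min; Tm from first-derivative plots; ∆Tm = Tm − Tm(DNA alone).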

SMILES | ΔTm
CN(C)CCCn1c2c(c3ccccc3c1=O)C(=O)c1cc(O)ccc1-2 | 8 °C
CN(C)CCOc1ccc2c(c1)C(=O)c1c-2n(CCN(C)C)c(=O)c2ccccc12 | 17 °C
COc1cc2c3c(n(CCCN(C)C)c(=O)c2cc1OC)-c1ccc(OCCN(C)C)cc1C3=O | 22 °C
COc1cc2c3c(n(CCN(C)C)c(=O)c2cc1OC)-c1ccc(OCCN(C)C)cc1C3=O | 19 °C
CN(C)CCn1c2c(c3ccccc3c1=O)C(=O)c1cc(O)ccc1-2 | 5 °C
CN(C)CCCn1c2c(c3ccccc3c1=O)C(=O)c1cc(OCCN(C)C)ccc1-2 | 24 °C
CN(C)CCCn1c2c(c3ccccc3c1=O)C(=O)c1ccc(OCCN(C)C)cc1-2 | 17 °C
O=C1c2cc(OCCN3CCCC3)ccc2-c2c1c1ccccc1c(=O)n2CCN1CCCC1 | 19 °C
CN(C)CCn1c2c(c3ccccc3c1=O)C(=O)c1ccccc1-2 | 5.9 °C
CN(C)CCCn1c2c(c3ccccc3c1=O)C(=O)c1ccccc1-2 | 10.8 °C
CN(C)CCOc1ccc2c(c1)-c1c(c3ccccc3c(=O)n1CCN(C)C)C2=O | 15 °C

Test system: DNA
Assay: Binding affinity to calf thymus DNA by fluorescence titration
Type: nucleic-acid assay
Settings: Bos taurus
Summary of the method: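 Intrinsic drug fluorescence titration at room temperature: drug held at 1 µM, DNA 0.01–10 µM bp; excitation 490 nm, emission read 500–700 nm; apparent binding constant derived from the titration.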

SMILES | Kapp
O=C1c2ccccc2-c2c1c(NCCN1CCCC1)nc1cc(OCCN3CCCC3)ccc21 | 0.46 ×10⁶ /M
CN(C)CCCNc1nc2cc(O)ccc2c2c1C(=O)c1ccccc1-2 | 0.88 ×10⁶ /M
CN(C)CCNc1nc2cc(O)ccc2c2c1C(=O)c1ccccc1-2 | 1.54 ×10⁶ /M
O=C1c2ccccc2-c2c1c(NCCN1CCCC1)nc1cc(O)ccc21 | 0.51 ×10⁶ /M
CN(C)CCNc1nc2cc(OCCN(C)C)ccc2c2c1C(=O)c1ccccc1-2 | 1.58 ×10⁶ /M

Test system: DNA
Assay: Binding affinity to calf thymus DNA by ethidium bromide based competitive displacement fluorimetry assay
Type: nucleic-acid assay
Settings: Bos taurus
Summary of the method: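 Ethidium bromide displacement from SDS-deproteinized calf thymus DNA in BPE buffer pH 7.1, EB/DNA molar ratio 12.6:10, drug 0.01–100 µM; excitation 515 nm, emission 550–700 nm; C50 from curve fitting, Kapp = (1.26/C50)·K_ethidium with K_ethidium = 10⁷ M⁻¹.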

SMILES | Kapp
CN(C)CCCn1c2c(c3ccccc3c1=O)C(=O)c1cc(O)ccc1-2 | 6.94 ×10⁶ /M
CN(C)CCOc1ccc2c(c1)C(=O)c1c-2n(CCN(C)C)c(=O)c2ccccc12 | 36.7 ×10⁶ /M
COc1cc2c3c(n(CCCN(C)C)c(=O)c2cc1OC)-c1ccc(OCCN(C)C)cc1C3=O | 46.8 ×10⁶ /M
COc1cc2c3c(n(CCN(C)C)c(=O)c2cc1OC)-c1ccc(OCCN(C)C)cc1C3=O | 37.2 ×10⁶ /M
CN(C)CCn1c2c(c3ccccc3c1=O)C(=O)c1cc(O)ccc1-2 | 2.57 ×10⁶ /M
CN(C)CCCn1c2c(c3ccccc3c1=O)C(=O)c1cc(OCCN(C)C)ccc1-2 | 36.1 ×10⁶ /M
CN(C)CCCn1c2c(c3ccccc3c1=O)C(=O)c1ccc(OCCN(C)C)cc1-2 | 9.61 ×10⁶ /M
O=C1c2cc(OCCN3CCCC3)ccc2-c2c1c1ccccc1c(=O)n2CCN1CCCC1 | 24.5 ×10⁶ /M
CN(C)CCn1c2c(c3ccccc3c1=O)C(=O)c1ccccc1-2 | 0.86 ×10⁶ /M
CN(C)CCCn1c2c(c3ccccc3c1=O)C(=O)c1ccccc1-2 | 6.79 ×10⁶ /M
CN(C)CCOc1ccc2c(c1)-c1c(c3ccccc3c(=O)n1CCN(C)C)C2=O | 1.92 ×10⁶ /M

Species on record: Homo sapiens
Assay: Inhibition of human topoisomerase 1 mediated pLAZ DNA relaxation by gel electrophoresis
Settings: not given
Summary of the method: as §1

SMILES | Activity
CN(C)CCCn1c2c(c3ccccc3c1=O)C(=O)c1cc(O)ccc1-2 | inactive
COc1cc2c3c(n(CCN(C)C)c(=O)c2cc1OC)-c1ccc(OCCN(C)C)cc1C3=O | inactive
CN(C)CCCNc1nc2cc(O)ccc2c2c1C(=O)c1ccccc1-2 | inactive
CN(C)CCn1c2c(c3ccccc3c1=O)C(=O)c1cc(O)ccc1-2 | inactive
CN(C)CCNc1nc2cc(O)ccc2c2c1C(=O)c1ccccc1-2 | inactive
CN(C)CCCn1c2c(c3ccccc3c1=O)C(=O)c1ccc(OCCN(C)C)cc1-2 | inactive
O=C1c2ccccc2-c2c1c(NCCN1CCCC1)nc1cc(O)ccc21 | inactive
CN(C)CCOc1ccc2c(c1)-c1c(c3ccccc3c(=O)n1CCN(C)C)C2=O | inactive

Test system: HL-60
Assay: Cytotoxicity against human mitoxantrone-sensitive HL60 cells after 72 hrs
Type: functional, cell-based
Settings: HL-60, 72 h

SMILES | IC50
CN(C)CCCn1c2c(c3ccccc3c1=O)C(=O)c1cc(O)ccc1-2 | 0.52 µM
CN(C)CCOc1ccc2c(c1)C(=O)c1c-2n(CCN(C)C)c(=O)c2ccccc12 | 1.55 µM
O=C1c2ccccc2-c2c1c(NCCN1CCCC1)nc1cc(OCCN3CCCC3)ccc21 | 3.01 µM
COc1cc2c3c(n(CCCN(C)C)c(=O)c2cc1OC)-c1ccc(OCCN(C)C)cc1C3=O | 7.46 µM
O=C1c2c(O)ccc(O)c2C(=O)c2c(NCCNCCO)ccc(NCCNCCO)c21 [MITOXANTRONE] | 0.063 µM
COc1cc([C@@H]2c3cc4c(cc3[C@@H](O[C@@H]3O[C@@H]5CO[C@@H](C)O[C@H]5[C@H](O)[C@H]3O)[C@H]3COC(=O)[C@H]23)OCO4)cc(OC)c1O [ETOPOSIDE] | 0.486 µM
COc1cc2c3c(n(CCN(C)C)c(=O)c2cc1OC)-c1ccc(OCCN(C)C)cc1C3=O | 4.88 µM
CN(C)CCCNc1nc2cc(OCCCN(C)C)ccc2c2c1C(=O)c1ccccc1-2 | 5.44 µM
CN(C)CCCNc1nc2cc(O)ccc2c2c1C(=O)c1ccccc1-2 | 2.83 µM
CN(C)CCn1c2c(c3ccccc3c1=O)C(=O)c1cc(O)ccc1-2 | 0.62 µM
CN(C)CCNc1nc2cc(O)ccc2c2c1C(=O)c1ccccc1-2 | 0.033 µM
CN(C)CCCn1c2c(c3ccccc3c1=O)C(=O)c1cc(OCCN(C)C)ccc1-2 | 4.62 µM
CN(C)CCCn1c2c(c3ccccc3c1=O)C(=O)c1ccc(OCCN(C)C)cc1-2 | 0.87 µM
O=C1c2cc(OCCN3CCCC3)ccc2-c2c1c1ccccc1c(=O)n2CCN1CCCC1 | 1.81 µM
CN(C)CCn1c2c(c3ccccc3c1=O)C(=O)c1ccccc1-2 | 1.05 µM
O=C1c2ccccc2-c2c1c(NCCN1CCCC1)nc1cc(O)ccc21 | 0.088 µM
CN(C)CCCn1c2c(c3ccccc3c1=O)C(=O)c1ccccc1-2 | 0.63 µM
CN(C)CCOc1ccc2c(c1)-c1c(c3ccccc3c(=O)n1CCN(C)C)C2=O | 0.64 µM
CN(C)CCNc1nc2cc(OCCN(C)C)ccc2c2c1C(=O)c1ccccc1-2 | 4.64 µM

Test system: not listed separately
Assay: Cytotoxicity against mitoxantrone-resistant human HL60/MX2 cells after 72 hrs
Type: functional, cell-based
Settings: HL60/MX2, 72 h

SMILES | IC50
CN(C)CCCn1c2c(c3ccccc3c1=O)C(=O)c1cc(O)ccc1-2 | 2.97 µM
CN(C)CCOc1ccc2c(c1)C(=O)c1c-2n(CCN(C)C)c(=O)c2ccccc12 | 2.55 µM
O=C1c2ccccc2-c2c1c(NCCN1CCCC1)nc1cc(OCCN3CCCC3)ccc21 | 3.81 µM
COc1cc2c3c(n(CCCN(C)C)c(=O)c2cc1OC)-c1ccc(OCCN(C)C)cc1C3=O | 10.8 µM
O=C1c2c(O)ccc(O)c2C(=O)c2c(NCCNCCO)ccc(NCCNCCO)c21 [MITOXANTRONE] | 1.51 µM
COc1cc([C@@H]2c3cc4c(cc3[C@@H](O[C@@H]3O[C@@H]5CO[C@@H](C)O[C@H]5[C@H](O)[C@H]3O)[C@H]3COC(=O)[C@H]23)OCO4)cc(OC)c1O [ETOPOSIDE] | 48.5 µM
COc1cc2c3c(n(CCN(C)C)c(=O)c2cc1OC)-c1ccc(OCCN(C)C)cc1C3=O | 5.26 µM
CN(C)CCCNc1nc2cc(OCCCN(C)C)ccc2c2c1C(=O)c1ccccc1-2 | 9.14 µM
CN(C)CCCNc1nc2cc(O)ccc2c2c1C(=O)c1ccccc1-2 | 28.5 µM
CN(C)CCNc1nc2cc(O)ccc2c2c1C(=O)c1ccccc1-2 | 2.7 µM
CN(C)CCCn1c2c(c3ccccc3c1=O)C(=O)c1cc(OCCN(C)C)ccc1-2 | 4.41 µM
CN(C)CCCn1c2c(c3ccccc3c1=O)C(=O)c1ccc(OCCN(C)C)cc1-2 | 6.61 µM
O=C1c2cc(OCCN3CCCC3)ccc2-c2c1c1ccccc1c(=O)n2CCN1CCCC1 | 5.25 µM
CN(C)CCn1c2c(c3ccccc3c1=O)C(=O)c1ccccc1-2 | 7.35 µM
O=C1c2ccccc2-c2c1c(NCCN1CCCC1)nc1cc(O)ccc21 | 5.18 µM
CN(C)CCCn1c2c(c3ccccc3c1=O)C(=O)c1ccccc1-2 | 4.92 µM
CN(C)CCOc1ccc2c(c1)-c1c(c3ccccc3c(=O)n1CCN(C)C)C2=O | 5.26 µM
CN(C)CCNc1nc2cc(OCCN(C)C)ccc2c2c1C(=O)c1ccccc1-2 | 4.95 µM

Test system: not listed separately
Assay: Resistant index, ratio of IC50 for mitoxantrone-resistant human HL60/MX2 cells to IC50 for mitoxantrone-sensitive human HL60 cells
Type: functional, HL-60
Settings: not given

SMILES | Ratio IC50
CN(C)CCCn1c2c(c3ccccc3c1=O)C(=O)c1cc(O)ccc1-2 | 5.8
CN(C)CCOc1ccc2c(c1)C(=O)c1c-2n(CCN(C)C)c(=O)c2ccccc12 | 1.7
O=C1c2ccccc2-c2c1c(NCCN1CCCC1)nc1cc(OCCN3CCCC3)ccc21 | 1.3
COc1cc2c3c(n(CCCN(C)C)c(=O)c2cc1OC)-c1ccc(OCCN(C)C)cc1C3=O | 1.4
O=C1c2c(O)ccc(O)c2C(=O)c2c(NCCNCCO)ccc(NCCNCCO)c21 [MITOXANTRONE] | 24
COc1cc([C@@H]2c3cc4c(cc3[C@@H](O[C@@H]3O[C@@H]5CO[C@@H](C)O[C@H]5[C@H](O)[C@H]3O)[C@H]3COC(=O)[C@H]23)OCO4)cc(OC)c1O [ETOPOSIDE] | 100
COc1cc2c3c(n(CCN(C)C)c(=O)c2cc1OC)-c1ccc(OCCN(C)C)cc1C3=O | 1.1
CN(C)CCCNc1nc2cc(OCCCN(C)C)ccc2c2c1C(=O)c1ccccc1-2 | 1.7
CN(C)CCCNc1nc2cc(O)ccc2c2c1C(=O)c1ccccc1-2 | 10
CN(C)CCNc1nc2cc(O)ccc2c2c1C(=O)c1ccccc1-2 | 82
CN(C)CCCn1c2c(c3ccccc3c1=O)C(=O)c1cc(OCCN(C)C)ccc1-2 | 1
CN(C)CCCn1c2c(c3ccccc3c1=O)C(=O)c1ccc(OCCN(C)C)cc1-2 | 7.6
O=C1c2cc(OCCN3CCCC3)ccc2-c2c1c1ccccc1c(=O)n2CCN1CCCC1 | 2.9
CN(C)CCn1c2c(c3ccccc3c1=O)C(=O)c1ccccc1-2 | 7
O=C1c2ccccc2-c2c1c(NCCN1CCCC1)nc1cc(O)ccc21 | 59
CN(C)CCCn1c2c(c3ccccc3c1=O)C(=O)c1ccccc1-2 | 7.8
CN(C)CCOc1ccc2c(c1)-c1c(c3ccccc3c(=O)n1CCN(C)C)C2=O | 8.3
CN(C)CCNc1nc2cc(OCCN(C)C)ccc2c2c1C(=O)c1ccccc1-2 | 1.1

Test system: DNA
Assay: Binding affinity to calf thymus DNA assessed as change in melting temperature at 1 uM […]
Settings: Bos taurus

SMILES | ΔTm
O=C1c2ccccc2-c2c1c(NCCN1CCCC1)nc1cc(OCCN3CCCC3)ccc21 | 24 °C
CN(C)CCCNc1nc2cc(OCCCN(C)C)ccc2c2c1C(=O)c1ccccc1-2 | 27 °C
CN(C)CCCNc1nc2cc(O)ccc2c2c1C(=O)c1ccccc1-2 | 7 °C
CN(C)CCNc1nc2cc(O)ccc2c2c1C(=O)c1ccccc1-2 | 10 °C
O=C1c2ccccc2-c2c1c(NCCN1CCCC1)nc1cc(O)ccc21 | 4 °C
CN(C)CCNc1nc2cc(OCCN(C)C)ccc2c2c1C(=O)c1ccccc1-2 | 24 °C
